In the library only some 1.7% were active in any assay of this set; here they are far more common.
HNF4A DNA FP: change in binding of human HNF4 alpha to DNA. HNF4a-FITC DNA binding, fluorescence polarization, 1 h. activity change, % at 10 µM. 360,000 tested, 0.3% active. AID 1224865; in the data active means activity change above about 30%, passing the limit was not always enough
TPT1 inhibitor: C. albicans TPT1 enzyme inhibition. recombinant caTPT1, FP RNA substrate dephosphorylation. inhibition, % at 5 µM. 300,000 tested, 0.81% active;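 active means inhibition above the mean of all tested compounds plus 3 SD, set per screening campaign, cut at about 24% in these data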;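 further: plate controls were DMSO alone for no effect and ferristatin control at 100 nM for full effect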
CSN inh: CSN deneddylation inhibition. 360,000 tested, 0.38% active. Purified CSN, SCF-Nedd8-OG deneddylation, fluorescence polarization. Q92905. inhibition, % at 12.5 µM;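 active means pattern-corrected inhibition above about 35%, with an unprinted fluorescence ratio check between 0.5 and 1.5, limit read from the data, passing the limit was not always enough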;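 further: 0% = enzyme with substrate and 100% = substrate without enzyme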
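Assay system: HEK293T-derived human Csn5 enzyme; quantity: 0.24 nM enzyme; medium: Tris/NaCl/DTT buffer, pH 7.5; also added: substrate SCFSkp2-Nedd8OG, 10 nM; doses: 12.5 µM compound; schedule: 90 min reaction at room temperature; signal: FP; read-out: % inhibition of substrate cleavage by Csn5; benchmarks: substrate-only high control, full reaction low control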
IDE act: boosts human insulin-degrading enzyme activity in HEK cells | P14735 | FAbeta-B cleavage, fluorescence polarization; 0% vehicle, 100% cell-free pure enzyme wells | activation, % at 5.96 µM | 340,000 tested, 0.073% active | AID 493087;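 active means activation above the mean of all tested compounds plus 3 SD, set per screening campaign, cut at about 17% in these data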
Rpn11 block: Rpn11 (human) deubiquitinase inhibition; inhibition, % at 20 µM; 360,000 tested, 0.59% active; human 26S proteasome, Ub4-pepOG fluorescence polarization; 20S core pre-blocked with epoxomicin; O00487;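 active means inhibition at 20 µM, scaled to each plate's controls, above about 33%, limit read from the data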
IDE cell inh: cellular human IDE inhibition. P14735. HEK cells, FAbetaB cleavage, fluorescence polarization. inhibition, % at 5.59 µM. 320,000 tested, 0.41% active. AID 434962;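 active means percent inhibition above the average of all tested compounds plus 3 SD, set per screening campaign, cut at about 16% in these data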;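 further: IDE supplied by intact live HEK cells; FP after avidin binding of uncleaved biotin substrate so inhibition keeps polarization high; 0% = DMSO wells and 100% = 60 µM reference IDE inhibitor Ii1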
caTPT1 confirm: confirmation of Candida albicans TPT1 inhibitors | 2,400 tested, 74% active | shares compounds with TPT1 inhibitor | inhibition, % at 5 µM | recombinant caTPT1, fluorescence polarization, RNase T1 coupled;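 active means inhibition above the primary screen limit, the mean inhibition of all tested compounds plus 3 SD, cut at about 25% in these data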
RNase T1 counter: RNase T1 inhibition in TPT1 counter-screen; RNase T1 cleavage, fluorescence polarization, 1536-well; shares compounds with TPT1 inhibitor; AID 2153; inhibition, % at 5 µM; 2,400 tested, 83% active;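 active means inhibition above the solvent-only control well mean plus 3 SD, limit set per screening run, cut at about 23% in these data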;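 further: plate controls were DMSO wells with enzyme for no effect and wells without RNase T1 for full effect; inhibitors block cleavage so intact labeled substrate keeps polarization high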
Target sequence (P00651 whole entry, looked up): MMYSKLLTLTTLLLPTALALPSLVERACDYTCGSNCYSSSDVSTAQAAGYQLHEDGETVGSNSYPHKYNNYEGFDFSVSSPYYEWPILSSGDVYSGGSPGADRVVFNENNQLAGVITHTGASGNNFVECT
IDE inh confirm: cellular human IDE inhibition, confirmation | shares compounds with IDE cell inh | HEK cells, FAbetaB cleavage, fluorescence polarization | inhibition, % at 5.59 µM | 1,200 tested, 51% active | AID 435028;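 active means mean inhibition across triplicate wells above the cutoff set by the earlier primary insulin-degrading enzyme screen, cut at about 16% in these data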;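 further: 0% = DMSO wells and 100% = 60 µM reference IDE inhibitor Ii1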
HEK cytotox: HEK cell cytotoxicity, counter-screen for IDE inhibitors | shares compounds with IDE cell inh | HEK293 cytotoxicity, ATP luminescence | inhibition, % at 5.59 µM | 1,200 tested, 28% active | AID 449730; in the data active means inhibition above about 22%;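 further: 0% = vehicle wells and 100% = reference cytotoxic drug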
Rpn11 confirm: Rpn11 inhibition confirmation, single concentration | inhibition, % at 20 µM | shares compounds with Rpn11 block | purified human 26S proteasome, Ub4-pepOG fluorescence polarization; proteasome pretreated with epoxomicin | 1,900 tested, 29% active
MMP-2 counter: MMP-2 (human) inhibition counter-screen | shares compounds with Rpn11 block | recombinant MMP-2, FRET peptide cleavage fluorescence | inhibition, % at 20 µM | 1,900 tested, 4% active;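 further: human MMP-2 activated beforehand with APMA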
Thrombin FP: counter-screen for RPN11 inhibitors: inhibition of bovine thrombin; inhibition, % at 20 µM; bovine thrombin cleavage of Ub4-pepOG, fluorescence polarization; 1,900 tested, 13% active; shares compounds with Rpn11 block;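 active means mean inhibition at least 40% at 20 µM, or signal 3 deviations below plate average, so some actives read negative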;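 further: plate controls were thrombin with DMSO for no effect and buffer wells lacking thrombin for full effect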
Target sequence (P00735 whole entry, looked up): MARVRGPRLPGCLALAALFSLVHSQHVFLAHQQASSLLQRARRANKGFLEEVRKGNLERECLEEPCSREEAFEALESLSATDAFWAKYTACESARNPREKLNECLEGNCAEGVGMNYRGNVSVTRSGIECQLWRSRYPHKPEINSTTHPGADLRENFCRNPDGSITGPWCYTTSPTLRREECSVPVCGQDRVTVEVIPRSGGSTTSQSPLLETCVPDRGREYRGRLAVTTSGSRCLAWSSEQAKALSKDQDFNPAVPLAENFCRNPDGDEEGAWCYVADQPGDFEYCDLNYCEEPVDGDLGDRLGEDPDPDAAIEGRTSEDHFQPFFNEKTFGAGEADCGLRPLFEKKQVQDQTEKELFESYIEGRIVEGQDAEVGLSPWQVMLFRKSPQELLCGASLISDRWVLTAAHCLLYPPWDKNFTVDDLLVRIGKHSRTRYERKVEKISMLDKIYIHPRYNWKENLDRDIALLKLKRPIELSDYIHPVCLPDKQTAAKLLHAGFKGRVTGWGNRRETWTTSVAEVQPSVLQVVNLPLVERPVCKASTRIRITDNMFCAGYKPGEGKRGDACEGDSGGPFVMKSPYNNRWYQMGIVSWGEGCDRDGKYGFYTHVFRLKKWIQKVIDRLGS
* marks the source's active call; other numbers are inactive results; . = no result shown; + = active, no number. Unless noted, no stated cut-off is given here; in the data, active means inhibition above about 40%; inactive means the rest.

SMILES | HNF4A DNA FP | TPT1 inhibitor | CSN inh | IDE act | Rpn11 block | IDE cell inh | caTPT1 confirm | RNase T1 counter | Rpn11 confirm | MMP-2 counter | Thrombin FP | others
COCCN=c1scc(-c2cc(OC)c(OC)c(OC)c2)n1/N=C/c1c(C)[nH]c2ccccc12 | 30.8 | 44.2* | 11.7 | 5.9 | 112.1* | -0.9 | 59.8* | 70.6* | 56.1* | 22.5 | 26.6
Cc1c(C(=O)O)cccc1-n1c(C)cc(/C=N/Nc2ccc([N+](=O)[O-])cn2)c1C | 5.8 | 27.8* | 9.0 | 2.5 | 56.3* | -2.4 | 46.5* | 56.9* | 23.4 | -51.5 | -3.5
CN(C)c1cccc(CNC(=O)c2ccc3sc([C@@H]4O[C@H](CO)[C@H](O)[C@H](O)[C@H]4O)nc3c2)c1 | 0.2 | . | -0.5 | . | -2.9 | . | . | . | . | . | .
Cc1ccsc1C(=O)N(C)CC(=O)N(CC(C)C)c1c(N)n(CC(C)C)c(=O)[nH]c1=O | -0.6 | 1.5 | -6.9 | -1.2 | -6.4 | 2.7 | . | . | . | . | .
CC(C)(C)OC(=O)C[C@H]1C/C=C\C[C@H](CC(=O)N[C@H](CO)Cc2ccccc2)C(=O)N[C@H](Cc2ccccc2)COC1=O | 6.6 | . | -5.8 | -1.2 | 5.1 | 0.3 | . | . | . | . | .
Cc1ccc(OCC(=O)N/N=C/C=C/c2ccco2)cc1C | 2.5 | 1.9 | 13.4 | -6.9 | 6.8 | 4.3 | . | . | . | . | .
O=[N+]([O-])c1ccc(N/N=C/c2cccc(O)c2)cc1 | 14.4 | 45.4* | 11.9 | -4.1 | 45.6* | -2.5 | 54.6* | 66.4* | 18.8 | 25.1 | 11.0
CCOC(=O)/C(C#N)=C/c1cc(C)n(-c2ccccc2)c1C | -1.3 | 4.2 | -0.1 | 4.2 | -0.8 | 2.8 | . | . | . | . | .
COc1cc(NC2=Nc3cccc4cccc2c34)cc(OC)c1OC | 9.4 | 31.4* | 4.3 | -1.7 | 41.8* | -1.2 | 32.1* | 43.4* | 39.5 | 16.1 | 24.1
O=C1CC(=O)N(Cc2ccco2)C(=S)N1 | -19.7 | 111.0* | 61.5* | -8.4 | 190.9* | 7.2 | 20.9 | 30.9* | 101.8* | 81.8* | +
CN1CCc2nc(NC(=O)c3cccc(OC(F)F)c3)sc2C1 | 48.5* | 60.1* | 13.1 | 0.3 | 50.7* | 7.8 | 25.8* | 32.9* | -8.5 | -5.7 | -1.6
O=c1c2ccccc2sn1-c1ccccc1F | 1.6 | . | -3.2 | . | -1.8 | . | . | . | . | . | .
O=C(O)COc1ccccc1/C=C1\SC(=S)N(NC(=O)c2ccccc2O)C1=O | 8.4 | 30.8* | 15.6 | -7.2 | 40.7* | 4.6 | 30.8* | 39.8* | 58.4* | -9.0 | 53.8*
O=C(N/N=C/c1sc(N2CCOCC2)nc1-c1ccccc1)c1cccc(S(=O)(=O)N2CCCC2)c1 | 43.3* | 35.4* | 24.9 | 5.6 | 71.1* | -1.2 | 34.3* | 43.0* | 94.3* | 12.5 | 69.2*
CC[n+]1ccc(/C=C2\Sc3ccccc3N2CCCS(=O)(=O)[O-])c2ccccc21 | 5.7 | 31.0* | 0.7 | 2.5 | 32.6* | 17.1* | 14.1 | 19.0 | -2.8 | -43.6 | -12.2 | IDE inh confirm=7.7;HEK cytotox=9.4
COCCN(C(=S)Nc1c(C)cccc1C)C(C)c1ccco1 (stereo not given) | 1.0 | -4.4 | 3.7 | 1.7 | 2.9 | 2.2 | . | . | . | . | .
CCOC(=O)COc1ccc(Br)cc1/C=C\c1[nH]c(=O)[nH]c(=O)c1[N+](=O)[O-] | -2.1 | -1.8 | 28.6 | -0.2 | -1.5 | 10.1 | . | . | . | . | .
CCOC(=O)CCC(=O)N1CCOCCOCCOCC1 | 0.5 | -0.6 | 3.0 | 1.5 | -1.2 | 2.0 | . | . | . | . | .
Cc1c(N(C(=O)c2ccccn2)C2(C(=O)NC3CCCC3)CCCCC2)c(=O)n(-c2ccccc2)n1C | -1.4 | 1.2 | 10.0 | -1.5 | 6.2 | 1.7 | . | . | . | . | .
O=C(Nc1nccs1)c1ccc(-c2ccc([N+](=O)[O-])cc2)o1 | 28.7 | 36.9* | 17.1 | 2.6 | 73.2* | -1.6 | 34.2* | 48.4* | -14.2 | -4.2 | +
C[C@]12CCC[C@H](O1)c1c(cc3c(c1O)C(=O)c1c(O)cc(O)cc1C3=O)O2 | 68.6 | 80.0* | 38.3* | 3.9 | 51.6* | 3.0 | 89.3* | 99.2* | 47.3* | -14.3 | -9.5
CCOC(=O)c1[nH]c2cc3c(cc2c1NC(=O)CN1CCN(CCO)CC1)OCO3 | 1.1 | -0.6 | 3.5 | -3.6 | -0.9 | -4.2 | . | . | . | . | .
CCOC(=O)C1=C(C)N=c2s/c(=C/c3cccc(OCC(=O)O)c3)c(=O)n2C1c1ccc(F)cc1 (stereo not given) | . | 4.0 | . | . | . | 7.2 | . | . | . | . | .
O=C(C1CCCCC1)N1CCC2CC1c1cc(Cl)ccc12 (stereo not given) | -2.1 | . | -2.4 | -1.2 | 6.2 | . | . | . | . | . | .
Nc1c(C(=O)Nc2ccccc2F)sc2nc(-c3ccco3)ccc12 | 19.8 | 30.6* | 19.2 | -14.3 | 44.4* | 11.9 | 26.9* | 37.7* | 11.6 | -29.0 | 10.6
SMILES | HNF4A DNA FP | TPT1 inhibitor | CSN inh | IDE act | Rpn11 block | IDE cell inh | caTPT1 confirm | RNase T1 counter | Rpn11 confirm | MMP-2 counter | Thrombin FP | others
CC(C)N1CCc2c(sc(NC(=O)c3cc(-c4cccs4)nc4ccccc34)c2C(N)=O)C1 | 12.3 | 44.5* | 107.3* | -9.1 | 56.8* | 4.2 | 13.6 | 21.8* | 128.1* | 1.5 | 56.3*
Cn1c(C(=O)NN)cc2cc(Oc3ccccc3)ccc21 | 0.2 | -0.1 | -2.8 | -1.4 | 0.8 | 7.1 | . | . | . | . | .
Nc1ccc(Nc2ccccc2N)cc1 | -28.1 | 25.0* | 7.8 | 8.7 | 35.3* | -0.9 | 26.5* | 36.0* | 0.5 | -16.0 | -2.4
O=C(N/N=C/c1sc(=O)n(-c2ccccc2)c1Cl)c1ccncc1 | 20.5 | 32.3* | 13.6 | -0.7 | 57.0* | 2.4 | 69.2* | 81.2* | 24.9 | -26.3 | 12.0
COc1cccc(NC(=O)Nc2cccnc2)c1 | -1.6 | -3.6 | -6.0 | -3.2 | -3.6 | -11.7 | . | . | . | . | .
N#Cc1c(SCC(=O)Nc2nncs2)sc2c(O)cc(=O)[nH]c12 | -34.0 | 76.2* | 34.0 | 4.5 | 52.7* | 3.0 | 9.1 | 14.7 | 36.6 | 52.1* | 9.1

Compound activity (PubChem)
